Results taken from ChEMBL document CHEMBL1144291, “Synthesis of 9-(2-beta-C-methyl-beta-d-ribofuranosyl)-6-substituted purine derivatives as inhibitors of HCV RNA replication” (Bioorg Med Chem Lett, 2005).

What was measured:
Hepatitis C virus [1] = assay: Cytotoxicity concentration to inhibit hepatitis C virus RNA replication in a subgenomic replicon cell line; format: functional, Hepacivirus hominis
Summary of the method: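 MTS assay run on samples set up in parallel with the HCV subgenomic replicon cultures.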

Hepatitis C virus [2] = assay: Inhibition of hepatitis C virus RNA replication in a subgenomic replicon cell line; format: functional, organism-based, Hepacivirus hominis
Summary of the method: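 HCV subgenomic replicon cells exposed to compound for 48 h; relative HCV replicon RNA then measured by luciferase reporter assay.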

Structure (SMILES)	CC50 (Hepatitis C virus [1]) [µM]	EC50 (Hepatitis C virus [2]) [µM]
CNCCN(C)c1ncnc2c1ncn2C1O[C@H](CO)[C@@H](O)[C@@]1(C)O (stereo not given in full)	300	200
C[C@]1(O)C(n2cnc3c(N4CCOCC4)ncnc32)O[C@H](CO)[C@H]1O (stereo not given in full)	300	100
CCNc1ncnc2c1ncn2C1O[C@H](CO)[C@@H](O)[C@@]1(C)O (stereo not given in full)	300	8
C[C@]1(O)C(n2cnc3c(C(=N)NO)ncnc32)O[C@H](CO)[C@H]1O (stereo not given in full)	300	100
COC(=N)c1ncnc2c1ncn2C1O[C@H](CO)[C@@H](O)[C@@]1(C)O (stereo not given in full)	300	120
C[C@]1(O)C(n2cnc3c(NOCCO)ncnc32)O[C@H](CO)[C@H]1O (stereo not given in full)	300	80
C[C@]1(O)C(n2cnc3c(NCCN)ncnc32)O[C@H](CO)[C@H]1O (stereo not given in full)	300	25
CC1(C)OCC(CNc2ncnc3c2ncn3C2O[C@H](CO)[C@@H](O)[C@@]2(C)O)O1 (stereo not given in full)	300	300
CC(C)NC(=O)N(O)c1ncnc2c1ncn2C1O[C@H](CO)[C@@H](O)[C@@]1(C)O (stereo not given in full)	300	6
CCOc1ccccc1CNc1ncnc2c1ncn2C1O[C@H](CO)[C@@H](O)[C@@]1(C)O (stereo not given in full)	250	50
CCC(=O)N(O)c1ncnc2c1ncn2C1O[C@H](CO)[C@@H](O)[C@@]1(C)O (stereo not given in full)	300	3.3
COc1ncnc2c1ncn2C1O[C@H](COP(=O)(OCCSC(=O)C(C)(C)C)OCCSC(=O)C(C)(C)C)[C@@H](O)[C@@]1(C)O (stereo not given in full)	300	0.1
C[C@]1(O)C(n2cnc3c(NCC4CCCO4)ncnc32)O[C@H](CO)[C@H]1O (stereo not given in full)	300	300
C[C@]1(O)C(n2cnc3c(NO)ncnc32)O[C@H](CO)[C@H]1O (stereo not given in full)	300	1.8
CCNC(=O)N(OC)c1ncnc2c1ncn2C1O[C@H](CO)[C@@H](O)[C@@]1(C)O (stereo not given in full)	300	80
CONc1ncnc2c1ncn2C1O[C@H](CO)[C@@H](O)[C@@]1(C)O (stereo not given in full)	300	4
C[C@]1(O)C(n2cnc3c(N(O)C(=O)Nc4ccccc4)ncnc32)O[C@H](CO)[C@H]1O (stereo not given in full)	300	1.8
CCONc1ncnc2c1ncn2C1O[C@H](CO)[C@@H](O)[C@@]1(C)O (stereo not given in full)	300	30
CSc1ncnc2c1ncn2C1O[C@H](CO)[C@@H](O)[C@@]1(C)O (stereo not given in full)	300	11
C[C@]1(O)C(n2cnc3c(-c4ccco4)ncnc32)O[C@H](CO)[C@H]1O (stereo not given in full)	300	275
CN(C)c1ncnc2c1ncn2C1O[C@H](CO)[C@@H](O)[C@@]1(C)O (stereo not given in full)	300	9
C[C@]1(O)C(n2cnc3c(N4CCCS4)ncnc32)O[C@H](CO)[C@H]1O (stereo not given in full)	200	15
C[C@]1(O)C(n2cnc3c(NCCC(N)=O)ncnc32)O[C@H](CO)[C@H]1O (stereo not given in full)	300	150

Structure (SMILES)	CC50 (Hepatitis C virus [1]) [µM]	EC50 (Hepatitis C virus [2]) [µM]
C[C@]1(O)C(n2cnc3c2NCN=C3N(CCO)CCO)O[C@H](CO)[C@H]1O (stereo not given in full)	300	20
CC(CNC1=NCNc2c1ncn2C1O[C@H](CO)[C@@H](O)[C@@]1(C)O)c1ccccc1 (stereo not given in full)	300	25
C[C@]1(O)C(n2cnc3c2NCN=C3NCCO)O[C@H](CO)[C@H]1O (stereo not given in full)	300	60
CN(O)c1ncnc2c1ncn2C1O[C@H](CO)[C@@H](O)[C@@]1(C)O (stereo not given in full)	300	4
CON(C)c1ncnc2c1ncn2C1O[C@H](CO)[C@@H](O)[C@@]1(C)O (stereo not given in full)	300	33
CSc1cccc(Nc2ncnc3c2ncn3C2O[C@H](CO)[C@@H](O)[C@@]2(C)O)c1 (stereo not given in full)	300	300
C[C@]1(O)C(n2cnc3c(C(=N)N)ncnc32)O[C@H](CO)[C@H]1O (stereo not given in full)	300	100
C[C@]1(O)C(n2cnc3c(N(O)C(=O)OCc4ccccc4)ncnc32)O[C@H](CO)[C@H]1O (stereo not given in full)	300	20
CCNC(=O)Nc1ncnc2c1ncn2C1O[C@H](CO)[C@@H](O)[C@@]1(C)O (stereo not given in full)	300	80
C[C@]1(O)C(n2cnc3c(-c4ccsc4)ncnc32)O[C@H](CO)[C@H]1O (stereo not given in full)	300	300
CNc1ncnc2c1ncn2C1O[C@H](CO)[C@@H](O)[C@@]1(C)O (stereo not given in full)	300	1
COC(=O)N(O)c1ncnc2c1ncn2C1O[C@H](CO)[C@@H](O)[C@@]1(C)O (stereo not given in full)	250	3
CCOc1ncnc2c1ncn2C1O[C@H](CO)[C@@H](O)[C@@]1(C)O (stereo not given in full)	300	13
C[C@]1(O)C(n2cnc3c(O)ncnc32)O[C@H](CO)[C@H]1O (stereo not given in full)	300	8
CCOc1ncnc2c1ncn2C1O[C@H](COP(=O)(OCCSC(C)=O)OCCSC(C)=O)[C@@H](O)[C@@]1(C)O (stereo not given in full)	300	0.08
C[C@]1(O)C(n2cnc3c2NCN=C3NOCCO)O[C@H](CO)[C@H]1O (stereo not given in full)	300	80
C[C@]1(O)C(n2cnc3c(C(=N)S)ncnc32)O[C@H](CO)[C@H]1O (stereo not given in full)	300	120
COc1ncnc2c1ncn2C1O[C@H](CO)[C@@H](O)[C@@]1(C)O (stereo not given in full)	300	9
CCNC(=O)N(O)c1ncnc2c1ncn2C1O[C@H](CO)[C@@H](O)[C@@]1(C)O (stereo not given in full)	200	2.2
CCNC(=O)N(O)C1=NCNc2c1ncn2C1O[C@H](CO)[C@@H](O)[C@@]1(C)O (stereo not given in full)	300	200
C[C@]1(O)C(n2cnc3c(-c4cccs4)ncnc32)O[C@H](CO)[C@H]1O (stereo not given in full)	200	80
C[C@@]1(O)[C@H](O)[C@@H](CO)O[C@H]1n1cnc2c(N)ncnc21	300	0.3
